The RNAGym collection of RNA variant scans (doi:10.1126/science.aae0568)
Variants at the floor of the assay were thinned out.

B1: tRNA (parent)
chain: GUUCCGUUGGCGUAAUGGUAACGCGUCUCCCUCCUAAGGAGAAGACUGCGGGUUCGAGUCCCGUACGGAACG

Variants of: B1
Assay: yeast fitness relative to wild type (ratio to wild type); higher = fitter; tRNA-Arg(CCU), competitive growth, 37 C, YPD
Outline: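 The tRNA-Arg(CCU) gene variants were made by chemical synthesis with a 3% per-site mutation rate at 69 sites and inserted at the native genomic locus of Saccharomyces cerevisiae. After pooling, the strains were competed in YPD at 37°C for 24 hours in six parallel replicates. Gene amplicons from the start population and each end population were read by 100-nucleotide paired-end sequencing, and Darwinian fitness relative to wild type was taken from genotype frequency changes. Genotypes needed ≥ 100 starting reads, and estimates < 0.5 were set to 0.5.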
U7G C11G gave a yeast fitness of 0.692.
Work on U16C U47C U64G yielded a yeast fitness of no more than 0.5.
In the case of A14C A36C A69U, the yeast fitness is reported as 0.905.
For C24A C29U, the yeast fitness was 0.643.
C22G G38C C60U gave a yeast fitness of no more than 0.5.
In the case of G9C C11U C22G A65U, the yeast fitness is reported as no more than 0.5.
In the case of G25C G68C, the yeast fitness is reported as 0.796.
A21G C46U C60A showed a yeast fitness of no more than 0.5.
Variant U7A A42G C46A C55G has a yeast fitness of no more than 0.5.
A15C G68A showed a yeast fitness of 0.76.
Work on U2G G38A A69C yielded a yeast fitness of 0.531.
Variant A20C C30U C31U A45C A57U C66G has a yeast fitness of no more than 0.5.
In the case of U16G U26G U54G, the yeast fitness is reported as 0.743.
For C11A G25C U28A A40U, the yeast fitness was 0.752.
U16G C31G C66U gave a yeast fitness of 0.586.
In the case of C4G C22A C55G, the yeast fitness is reported as no more than 0.5.
U2A C22U showed a yeast fitness of 0.796.
In the case of C30U G50C C66U, the yeast fitness is reported as 0.526.
Work on G12A C31G C34A yielded a yeast fitness of 0.585.
Variant G18C C29U C46U A57G has a yeast fitness of 0.636.
G18A A57G A69U showed a yeast fitness of no more than 0.5.
Variant C4U A36U C55A has a yeast fitness of 0.659.
C46U C60U showed a yeast fitness of 0.807.
Work on U28G C29A G41C A43U U47C C66G yielded a yeast fitness of no more than 0.5.
With U16C G17A C27U C34G G38C A43G C62A the yeast fitness was no more than 0.5.
C29G C33U C34G U54A gave a yeast fitness of 0.545.
For U35C A69U, the yeast fitness was 0.949.
For U8A A37C A43U G63A, the yeast fitness was 0.561.
For C4G U7C C22U U35G C61A, the yeast fitness was no more than 0.5.
For U2A C30G G58C C66G, the yeast fitness was no more than 0.5.
For A20C A40U C60G A65C, the yeast fitness was no more than 0.5.
In the case of A15U C24G G56A, the yeast fitness is reported as no more than 0.5.
With C27U A36C G39C G48C G63U the yeast fitness was 0.547.
With U3A C11G A40G U53G G68C the yeast fitness was 0.654.
For A14G U26G U54G A69U, the yeast fitness was no more than 0.5.
G10A C24U C49U showed a yeast fitness of 0.53.
For A20C C30A A45U C60U, the yeast fitness was no more than 0.5.
In the case of C5G A40U G58C, the yeast fitness is reported as 0.732.
With U8A C11G A65G the yeast fitness was 0.857.
G6A C33G A43U showed a yeast fitness of 0.574.
Work on U7A C31G A70U yielded a yeast fitness of no more than 0.5.
In the case of G18A C34U A43C, the yeast fitness is reported as no more than 0.5.
With G48C U54A the yeast fitness was 0.679.
In the case of G18A C24A C31A G68U, the yeast fitness is reported as no more than 0.5.
In the case of C5G G10C, the yeast fitness is reported as 0.651.
With G25C C29G C60G the yeast fitness was no more than 0.5.
Variant C22A U54C has a yeast fitness of 0.917.
Variant A15C G23C has a yeast fitness of 0.555.
Variant C30A C31G G67C has a yeast fitness of 0.546.
In the case of C11A A14G C29U A65C, the yeast fitness is reported as no more than 0.5.
For C5A U16A G17A A42C, the yeast fitness was no more than 0.5.
C24A C27G C29G showed a yeast fitness of 0.639.
Work on U7C G67A A69C yielded a yeast fitness of 0.534.
For C22U U54C C55A A65G C66U, the yeast fitness was no more than 0.5.
Work on G6A C34U U64A yielded a yeast fitness of no more than 0.5.
U13A U16A C49A C61U C62G showed a yeast fitness of no more than 0.5.
Work on G9C G17A U19C G23A G67U yielded a yeast fitness of no more than 0.5.
For A37U C46U, the yeast fitness was 0.821.
With C5G A36U G52C G67U A69U the yeast fitness was no more than 0.5.
C5A A20G U26C A40C showed a yeast fitness of no more than 0.5.
For A45C G51C A57G, the yeast fitness was no more than 0.5.
With U3C G25A the yeast fitness was 0.968.
A21G A45C C66U showed a yeast fitness of 0.555.
With U8G C24G G41A C49G C60A C62G A70C the yeast fitness was no more than 0.5.
With C4G G9A G18C C31U C55A A65C the yeast fitness was no more than 0.5.
For C5U G39A C55U, the yeast fitness was 0.614.
Work on G51C G58A yielded a yeast fitness of 0.789.
In the case of C11U C30G G58A, the yeast fitness is reported as no more than 0.5.
Variant U8C U26A C61A A65U has a yeast fitness of no more than 0.5.
For G17A A36C A37U A43C C46U C49G G50A, the yeast fitness was 0.59.
A43C G63C G67A gave a yeast fitness of no more than 0.5.
For G10C A14U G67A, the yeast fitness was no more than 0.5.
For C4A A43U U47G, the yeast fitness was no more than 0.5.
With G6A U8C U13G C27U C61G the yeast fitness was 0.567.
Variant C11U U13A U32C C49U has a yeast fitness of no more than 0.5.
For A14G C22A C27A C29U A42C A57U C60A, the yeast fitness was no more than 0.5.
For C4G A36U C62G, the yeast fitness was 0.54.
A20U A69C gave a yeast fitness of 0.979.
With A57U C61G the yeast fitness was 0.592.
Variant C11A G25C U26C C29U A65C A70U has a yeast fitness of 0.558.
With A14C A45C G50A the yeast fitness was no more than 0.5.
U2C A42G C61G showed a yeast fitness of no more than 0.5.
In the case of C4G G9C G38C G68A, the yeast fitness is reported as no more than 0.5.
G39C U54G A65G gave a yeast fitness of no more than 0.5.
G23A C33G C49A U54G A65G gave a yeast fitness of 0.617.
U13A U28C G56A gave a yeast fitness of 0.805.
In the case of G17A C61A G63A, the yeast fitness is reported as 0.66.
With C27U C30U U53A the yeast fitness was 0.62.
A43G C55U C61A gave a yeast fitness of no more than 0.5.
For G6C G17A C24A U32C, the yeast fitness was no more than 0.5.
With U2C C5G G9A A15U A69U the yeast fitness was no more than 0.5.
C4U A21G G52A showed a yeast fitness of no more than 0.5.
C4A A36G A40G C66U showed a yeast fitness of 0.624.
Work on G23A C30U U54C yielded a yeast fitness of 0.528.
In the case of A14U C30A C66U A70G, the yeast fitness is reported as 0.64.
With A20G C29U C34U G50A C55G the yeast fitness was no more than 0.5.
Work on C30G U32A A42U yielded a yeast fitness of no more than 0.5.
Variant A14G U53A has a yeast fitness of 0.63.
For U16C A20U G25C C60A, the yeast fitness was no more than 0.5.
U13A C61G A70G showed a yeast fitness of 0.6.
Work on U3G C27G C49G A70G yielded a yeast fitness of no more than 0.5.
G25A C31U G38C A65C G68A A69U gave a yeast fitness of no more than 0.5.
C5G C11U G17A A20C C49G gave a yeast fitness of no more than 0.5.
A37C A43C gave a yeast fitness of 0.931.
C5A U7A showed a yeast fitness of 0.636.
A20C G25A G44A gave a yeast fitness of 0.85.
With C4U C27U A43G the yeast fitness was 0.649.
Work on G6C C33G A36C C49A G56A C60G A70U yielded a yeast fitness of no more than 0.5.
With G10A G56A the yeast fitness was 0.754.
With C4G C5A C24U the yeast fitness was no more than 0.5.
In the case of G10A C29G G39C, the yeast fitness is reported as no more than 0.5.
Work on C11A G25C C29U C49U yielded a yeast fitness of no more than 0.5.
U8A U19G C24G U32A gave a yeast fitness of no more than 0.5.
With A20U G25A A69C the yeast fitness was 0.963.
U54C U59A gave a yeast fitness of 0.82.
For U2A G39A A69G, the yeast fitness was 0.599.
In the case of U7C U13G C30U, the yeast fitness is reported as no more than 0.5.
G6A A36G G48A gave a yeast fitness of 0.59.
A36C A40U A57C gave a yeast fitness of 0.52.
With G23A G38C A40C A43C the yeast fitness was no more than 0.5.
Variant C27U A69C has a yeast fitness of 1.01.
Work on A37G C66G yielded a yeast fitness of 0.692.
Work on C11U C31G A57U yielded a yeast fitness of 0.533.
A15U C22U gave a yeast fitness of 0.743.
U7C A20G C31U A43G U59A gave a yeast fitness of no more than 0.5.
With C11G A57G C61U the yeast fitness was 0.588.
In the case of C11A C27U G44U U64G A65G, the yeast fitness is reported as 0.593.
Variant C33U A69U has a yeast fitness of 0.788.
C5G G18A G48C G67A showed a yeast fitness of no more than 0.5.
U28G U35G A45U showed a yeast fitness of no more than 0.5.
A14C A69U showed a yeast fitness of 0.763.
C22U G23A C66G G67A showed a yeast fitness of no more than 0.5.
Variant U28C U64A has a yeast fitness of 0.622.
Work on A43U U47C C55A A65U A70G yielded a yeast fitness of no more than 0.5.
Variant U32C C62U has a yeast fitness of 1.02.
C60U C66G showed a yeast fitness of 0.687.
Work on C27U C46A A70G yielded a yeast fitness of 0.66.
With G10C A21C C27A C34A C49G A65G the yeast fitness was no more than 0.5.
With U2G A14U A20G C33G A70C the yeast fitness was no more than 0.5.
For A15C A36C G39C, the yeast fitness was no more than 0.5.
U3C G50C showed a yeast fitness of 0.714.
For U2C C5A C24A U64G, the yeast fitness was no more than 0.5.
In the case of U16A U47C A65U, the yeast fitness is reported as 0.727.
For C4G A70G, the yeast fitness was 0.909.
C11A G23A A43U showed a yeast fitness of no more than 0.5.
For C55G A57C, the yeast fitness was 0.713.
With U19C G48C A57G the yeast fitness was 0.565.
For C30A C31G C49A C60U G67A, the yeast fitness was 0.526.
Work on C34U G68A yielded a yeast fitness of 0.774.
In the case of A15U A70G, the yeast fitness is reported as 0.663.
Variant A14C A21U C22U A37G G44A A45C C46A C55U U59G has a yeast fitness of 0.608.
For U8C A37C C49G, the yeast fitness was no more than 0.5.
U16A A20U C46A showed a yeast fitness of no more than 0.5.
Variant A15C A37G has a yeast fitness of 0.614.
Work on C5A U13G C34G A45U yielded a yeast fitness of 0.619.
A21C C31A C49U showed a yeast fitness of 0.734.
With C27G G41C the yeast fitness was 1.01.
In the case of U3C A42U, the yeast fitness is reported as 0.9.
For C24U C33U G48A C61U, the yeast fitness was no more than 0.5.
With C24G C31U C60G the yeast fitness was no more than 0.5.
U19A C24A G48C showed a yeast fitness of no more than 0.5.
Work on G6C G44C yielded a yeast fitness of 0.853.
A21C A43U showed a yeast fitness of 0.902.
G6C G12A U35A gave a yeast fitness of 0.55.
In the case of A15U C31G, the yeast fitness is reported as 0.676.
C11G A37C showed a yeast fitness of 0.606.
Work on G9A A21C G52A G56C C62G C66U yielded a yeast fitness of no more than 0.5.
